EBI2 antag: blocks human EBI2 receptor beta-arrestin signaling | P32249 | EBI2 beta-arrestin recruitment, luminescence, 7a,25-OHC stimulated | inhibition, % at 5 µM | hit rate 0.81% among 360,000 | AID 651636; in the data active = inhibition above about 38%;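 also: enzyme fragment complementation signal reports receptor beta-arrestin coupling in cells; 0% = agonist plus DMSO wells and 100% = wells without agonist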
Target sequence (P32249 whole entry, looked up, the tested form may be a part): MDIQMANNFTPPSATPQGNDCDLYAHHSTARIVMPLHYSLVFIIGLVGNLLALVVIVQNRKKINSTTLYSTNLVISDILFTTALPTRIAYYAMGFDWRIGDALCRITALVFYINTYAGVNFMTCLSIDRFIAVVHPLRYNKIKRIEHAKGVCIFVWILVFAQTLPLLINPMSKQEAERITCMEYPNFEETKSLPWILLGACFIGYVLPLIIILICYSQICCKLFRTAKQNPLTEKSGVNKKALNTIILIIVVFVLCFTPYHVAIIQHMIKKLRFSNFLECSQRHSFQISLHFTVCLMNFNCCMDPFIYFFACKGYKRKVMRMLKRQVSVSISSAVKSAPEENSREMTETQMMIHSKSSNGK
MC4R antag cAMP: human MC4R antagonism in cAMP assay; hit rate 0.48% among 360,000; P32245; MC4R-expressing cells, MTII-stimulated cAMP, LANCE TR-FRET; inhibition, % at 6.5 µM;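 active = inhibition above its plate's cutoff, the mean of tested wells on that plate plus 3 SD, cut at about 29% in these data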;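 also: 0% = Melanotan II alone and 100% = Melanotan II plus saturating MCL0020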
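system = U2OS cells with stable human MC4R expression | also added = Melanotan II challenge after compound preincubation | dosing = one concentration, 6.5 µM nominal | incubation = compound 30 min, challenge 1 h, detection 1 h | measured by = TR-FRET with Eu-cAMP and labeled anti-cAMP, 671 nm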
Exocytosis inh: lytic granule exocytosis inhibition | hit rate 0.66% among 360,000 | inhibition, % at 10 µM | TALL-104 LAMP-1 surface exposure, flow cytometry; cells stimulated with thapsigargin and PMA;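 active = inhibition above about 55%, limit read from the data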
MC4R ag barr: activates human MC4R beta-arrestin recruitment | P32245 | U2OS MC4R beta-arrestin complementation, luminescence; percent of melanotan II response, DMSO zero | activation, % at 8.9 µM | hit rate 0.98% among 360,000 | AID 540308;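 active = activation above a per-plate cutoff, the mean activation of sample wells on that plate plus 3 SD, cut at about 8% in these data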
Myeloid diff 2: myeloid differentiation induction; ER-HoxA9 myeloid progenitors, lysozyme-GFP differentiation, flow cytometry; calls only at 10 µM; hit rate 1% among 360,000;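 active = normalized GFP-positive differentiation at or above the plate's own cutoff, the solvent-only control mean plus 3 SD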;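 also: cells exposed to compound for four days before flow analysis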
MC4R barr ag: human MC4R beta-arrestin agonism confirmation; shares compounds with MC4R ag barr; U2OS MC4R beta-arrestin recruitment, luminescence; scaled DMSO 0%, Melanotan II 100%; activation, % at 8.9 µM; hit rate 31% among 2,400;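 active = mean activation across replicates above the hit cutoff set in the earlier primary screen, cut at about 8% in these data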
MOR DOR agonist: activates mu-delta opioid heterodimer, MC4R agonist counter-screen. shares compounds with MC4R ag barr. U2OS PathHunter beta-arrestin, beta-gal luminescence; percent of deltorphin B response, DMSO zero. activation, % at 9.2 µM. hit rate 5.8% among 2,400. AID 602194;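 active = mean activation across replicates exceeds the hit threshold derived in the earlier primary screen, cut at about 18% in these data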;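 also: 100% = deltorphin B at 0.9 µM final and 0% = DMSO alone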
Numbers without * were called inactive; i = inactive; x = no result given. Shown are actives, neighbours in structure and some others; about 3.7% of the full set was active somewhere.

SMILES	EBI2 antag	MC4R antag cAMP	Exocytosis inh	MC4R ag barr	Myeloid diff 2	MC4R barr ag	MOR DOR agonist
Cc1noc(C)c1C(=O)Nc1cccc2ncccc12	2	6	-21	-1	i	x	x
Cc1[nH]c2ccc(-c3nnc(SCC(=O)c4ccccc4F)o3)cc2c1C	18	16	0	10*	i	1	4
CO/N=C(/CS(=O)Cc1ccc(Cl)cc1)c1ccc(Cl)cc1 (centres undefined)	27	11	4	14*	i	0	6
CC(C)Oc1ccc2c(=O)c(-c3ccccc3)coc2c1	5	-1	1	1	i	x	x
O=C1/C(=C\c2cccc([N+](=O)[O-])c2O)SC(=S)N1Cc1ccccc1	8	21	0	-1	i	x	x
CCOc1ccc2[nH]c(C)c(CN3CCCCCC3)c(=O)c2c1	-3	4	-1	0	i	x	x
NC(Cc1ccc(Cl)cc1)c1csc(NC(=O)NCCc2ccccc2)n1 (centres undefined)	8	1	5	13*	i	27*	21*
COC(=O)c1cnn(-c2ccc(F)cc2F)c1/C=N/NC(N)=S	-23	7	-2	0	i	x	x
CN(c1ccc(OCC(=O)OCC(=O)Nc2ccc(OC(F)F)cc2)cc1)S(=O)(=O)c1cccs1	2	9	-1	-2	i	x	x
CCOc1ccc2nc(NC(=O)CS(=O)(=O)c3ccccc3)sc2c1	6	1	-4	0	i	x	x
CCOC(=O)/C=C1\CC(C(=O)OCC)Oc2ccccc21 (centres undefined)	-7	7	2	-1	i	x	x
Cc1ccccc1OC1(C)CCN(Cc2ccc(-c3ccccn3)cc2)C1 (centres undefined)	-31	9	0	15*	i	4	8
Cc1cc(C(=O)Nc2sc(C)c(-c3ccc(F)cc3)c2C(N)=O)no1	-1	-7	0	13*	i	0	8
c1ccc2nc3c(ccc4ccccc43)cc2c1	5	-3	17	-1	i	x	x
CSc1ccc(/C=C/c2cc(=O)c3ccccc3[nH]2)cc1	2	11	-3	-2	i	x	x
Cn1c(C(=O)N2CCCC(C(=O)NCCCSC3CCCCC3)C2)cc2sccc21 (centres undefined)	17	8	1	5	i	x	x
COc1cc(C(=O)NCCSc2ccc(F)cc2)cc(OC)c1OC	0	4	5	-1	x	x	x
CCOc1cccc2sc(N(CCN(C)C)C(=O)/C=C/c3cccs3)nc12	-1	-2	25	15*	i	3	9
COCCN(Cc1ccc(C)cc1)C(=O)[C@H]1O[C@@H](n2ccc(=O)[nH]c2=O)[C@H](O)[C@@H]1O	-2	x	-1	x	i	x	x
Oc1ccc(C[C@@H]2CNC(=S)N2CCCCC2CCCCC2)cc1	13	1	0	14*	i	11*	3
COc1ccc(C(CCNCc2ccc(OC(C)C)cc2)c2ccccc2OC)cc1 (centres undefined)	3	9	29	13*	i	15*	25*
COc1ccc(-c2ccc(SCC(=O)Nc3nccs3)nn2)cc1OC	2	3	-3	11*	i	3	2
CN(c1ccccc1)S(=O)(=O)c1cccc(C(=O)OCC(=O)NCc2ccccc2)c1	-2	14	1	1	i	x	x
COc1ccccc1-c1cc(NC(C)=O)c2ncc(-c3cccc(C(F)(F)F)c3)n2c1	21	10	47	25*	i	22*	4
Cc1ccc2nc(N(CCN(C)C)C(=O)/C=C/c3cccs3)sc2c1	11	-18	56*	16*	i	6	4
O=C(CSc1ncnc2nc[nH]c12)Nc1nnc(SCc2ccc(Cl)c(Cl)c2)s1	-12	14	1	16*	i	6	2
